High-throughput results: PubChem, The Scripps Research Institute Molecular Screening Center
TAAR1 agonist: agonists of human TAAR1; Q96RJ0; actives 0.99% (n = 360,000); CHO RD-HGA16 TAAR1, Fluo-8 calcium fluorescence; vehicle wells 0%, saturating PEA agonist 100%; activation, % at 3 µM; AID 624467;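 active = activation above the mean activation of all test compounds in the run plus 3 SD, cut at about 38% in these data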
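Repeats: no replicates (n 1) | Material: CHO-derived RD-HGA16 cells with stable Gα16 and human TAAR1 | Technique: Kinetic Fluo-8 calcium fluorescence | Schedule: 17-24 h seeding, 75 min 37 °C dye, 30 min RT | Evaluation: % activation from peak over basal fluorescence ratio, DMSO-to-PEA scaled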
OXTR ag: human OXTR agonism | CHO-OTR cells, Fluo-8 calcium fluorescence; normalized: DMSO 0%, oxytocin 100% | actives 0.32% (n = 320,000) | activation, % at 3 µM | P30559;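 active = activation above the mean of all tested compounds plus 3 SD, cutoff set per screening run, cut at about 20% in these data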;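 note: peak over basal fluorescence ratio from a 100 s FLIPR kinetic read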
Target sequence (P30559 whole entry, looked up): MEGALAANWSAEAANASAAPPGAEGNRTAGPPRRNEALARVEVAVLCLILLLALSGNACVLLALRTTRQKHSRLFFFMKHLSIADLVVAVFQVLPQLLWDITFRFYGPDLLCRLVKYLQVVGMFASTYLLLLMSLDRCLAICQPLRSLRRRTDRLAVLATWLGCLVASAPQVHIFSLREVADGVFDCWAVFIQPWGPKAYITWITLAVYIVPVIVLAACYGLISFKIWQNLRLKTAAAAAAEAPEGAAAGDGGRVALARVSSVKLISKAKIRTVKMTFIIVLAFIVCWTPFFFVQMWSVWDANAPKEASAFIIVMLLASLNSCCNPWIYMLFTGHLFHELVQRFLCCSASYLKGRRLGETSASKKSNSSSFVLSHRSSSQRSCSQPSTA
TAAR1 antagonist: antagonists of human TAAR1; actives 1.5% (n = 360,000); CHO RD-HGA16 TAAR1, Fluo-8 calcium fluorescence, antagonist; inhibition, % at 3 µM; Q96RJ0;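 active = inhibition above a per-plate cutoff, the mean inhibition of test compounds on that plate plus 3 SD, cut at about 49% in these data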
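Assay system: RD-HGA16 CHO cells with stable hTAAR1 and Gα16 / Reagent: EC80 β-phenethylamine stimulus / Doses: 3 µM, single point / Timing: dye loading 75 min at 37 °C, then 30 min room temperature / Measured by: Fluo-8 intracellular calcium dye fluorescence, real-time kinetic reads / Controls: vehicle wells and EC80 agonist wells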
V1R ag counter: V1a receptor agonism, counter-screen for OXTR agonists | activation, % at 3 µM | actives 0.25% (n = 320,000) | CHO-V1R cells, Fluo-8 calcium fluorescence, agonist mode; 0% DMSO, 100% 3 nM vasopressin | AID 2797 | P37288;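 active = activation above the mean activation of all tested compounds plus 3 SD, per screening run, cut at about 20% in these data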;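 note: signal is peak over basal fluorescence ratio across a 100 second FLIPR read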
Target sequence (P37288 whole entry, looked up): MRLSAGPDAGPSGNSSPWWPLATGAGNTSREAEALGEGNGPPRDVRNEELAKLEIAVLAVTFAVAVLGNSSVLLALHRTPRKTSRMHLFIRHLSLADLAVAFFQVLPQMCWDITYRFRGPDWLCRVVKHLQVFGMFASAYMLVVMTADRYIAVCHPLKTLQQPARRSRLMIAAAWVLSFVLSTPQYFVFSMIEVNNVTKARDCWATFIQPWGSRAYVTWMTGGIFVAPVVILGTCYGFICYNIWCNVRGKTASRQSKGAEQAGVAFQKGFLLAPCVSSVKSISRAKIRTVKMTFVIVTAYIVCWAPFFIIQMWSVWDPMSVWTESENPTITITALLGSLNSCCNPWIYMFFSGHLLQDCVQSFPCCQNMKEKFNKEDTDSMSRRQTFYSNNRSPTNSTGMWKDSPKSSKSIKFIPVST
OXTR potentiate: potentiators of human oxytocin receptor | P30559 | CHO-OTR cells, Fluo-8 calcium fluorescence, potentiator mode; 0% = oxytocin EC15, 100% = EC100 | activation, % at 3 µM | actives 0.061% (n = 320,000);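 active = activation above that plate's cutoff, the mean activation of tested compounds plus 3 SD, cut at about 6.6% in these data, passing the limit was not always enough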
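Dosing: Single dose, 3.0 µM nominal final compound concentration | Material: Human OTR in CHO cells | Technique: Kinetic Fluo-8 calcium fluorescence | Benchmarks: EC15 oxytocin alone as 0%, 75 nM oxytocin as 100% | Probe or stimulus: Oxytocin at about EC15, sub-maximal agonist stimulus | Incubation: Compound 6 min at room temperature before oxytocin, 100 s read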
nonsel antag count: counter-screen for TAAR1 antagonists: nonselective antagonists. shares compounds with TAAR1 antagonist. counterscreen cell line, calcium fluorescence, antagonist mode. inhibition, % at 3 µM. actives 77% (n = 2,400). AID 651780; in the data active = inhibition above about 22%;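 note: CHO-Ga16 host cells stimulated with ATP at an EC80 level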
TAAR1 ant conf: human TAAR1 antagonism, confirmed; AID 651785; shares compounds with TAAR1 antagonist; actives 40% (n = 2,400); inhibition, % at 3 µM; TAAR1-expressing cells, fluorescence antagonist read-out; in the data active = inhibition above about 49%;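 note: CHO-Ga16 host cells challenged with agonist PEA near its EC80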
Ga16 ag counter: nonselective Ga16 agonist in TAAR1 antagonist counter-screen; activation, % at 3 µM; shares compounds with TAAR1 antagonist; actives 18% (n = 2,400); Ga16-expressing cells, calcium fluorescence, agonist counterscreen; in the data active = activation above about 12%
TAAR1 ag count: TAAR1 agonism, antagonist counter-screen; shares compounds with TAAR1 antagonist; hTAAR1 cell line, fluorescence activation, agonist mode; activation, % at 3 µM; actives 2% (n = 2,400); AID 651955; in the data active = activation above about 37%;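 note: CHO cells stably expressing TAAR1 with calcium dye readout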
Each line names hits and unclear results; the compound was inactive in the other large screens (follow-up assays come after a bar, where shown). An excerpt weighted towards active compounds, which were near 2.3% of everything screened.

CC1NC(C)(C)Cc2c1ccc1ccccc21 (stereo unspecified)	none
Cc1ccc(S(=O)(=O)N2CCCC(C(=O)Nc3ccc(NC(=O)c4ccccn4)cc3)C2)cc1 (stereo unspecified)	TAAR1 antagonist 55 | nonsel antag count 32 | TAAR1 ant conf 53 | Ga16 ag counter inactive | TAAR1 ag count inactive
O=C1CN(C(=O)COC(=O)c2cccs2)c2ccccc2N1	TAAR1 antagonist 61 | nonsel antag count inactive | TAAR1 ant conf inactive | Ga16 ag counter inactive | TAAR1 ag count inactive
CN(Cc1cnn(C)c1)C(=O)c1cc(COc2c(F)cccc2F)on1	TAAR1 antagonist 105.2 | nonsel antag count inactive | TAAR1 ant conf inactive | Ga16 ag counter inactive | TAAR1 ag count inactive
COc1ccc(C(=O)Cn2c(NCCCO)nc3ccccc32)cc1	none (no result: OXTR ag, V1R ag counter, OXTR potentiate)
COc1ccc(-c2cc(NC(C)=O)c3ncc(-c4ccccc4)n3c2)c(OC)c1	TAAR1 antagonist 67.9 (no result: OXTR ag, V1R ag counter, OXTR potentiate) | nonsel antag count 26.4 | TAAR1 ant conf inactive | Ga16 ag counter inactive | TAAR1 ag count inactive
C[C@H](CO)N1C[C@H](C)[C@H](CN(C)C(=O)c2ccccn2)Oc2cc(C#Cc3ccc(F)cc3)ccc2S1(=O)=O	none (no result: OXTR ag, V1R ag counter, OXTR potentiate)
COc1ccc(C(C(=O)NC2CCCCC2)N(Cc2ccco2)C(=O)c2snc(C(N)=O)c2N)cc1 (stereo unspecified)	TAAR1 antagonist 71.3 (no result: OXTR ag, V1R ag counter, OXTR potentiate) | nonsel antag count 30.7 | TAAR1 ant conf 53.2 | Ga16 ag counter inactive | TAAR1 ag count inactive
Cc1cc(=O)oc2c3c(cc(OCC(=O)NCc4ccccc4)c12)OC(C)(C)CC3	TAAR1 antagonist 68 | nonsel antag count 24 | TAAR1 ant conf inactive | Ga16 ag counter inactive | TAAR1 ag count inactive
CCN(CC)c1ccc(S(=O)(=O)N2CCOCC2)cc1NC(=O)COC(=O)c1ccco1	none
O=C(COC(=O)Cc1c[nH]c2ccccc12)Nc1cccc(Br)c1	none (no result: OXTR ag, V1R ag counter, OXTR potentiate)
COc1ccc(OC)c(-c2cnc(OC(C)(C)C)nc2OC(C)(C)C)c1	none
Cc1ccccc1[C@H](NC1c2ccccc2C=Cc2ccccc21)P(=O)(c1ccccc1)c1ccccc1	none (no result: OXTR ag, V1R ag counter, OXTR potentiate)
O=S(=O)(NCc1ccccn1)c1ccc(Cl)s1	none
O=C(Nc1ccc(Cl)c(S(=O)(=O)N2CCOCC2)c1)c1cc(-c2ccccn2)nc2ccccc12	TAAR1 antagonist 63.2 | nonsel antag count 43.2 | TAAR1 ant conf 56.6 | Ga16 ag counter 13.6 | TAAR1 ag count inactive
COc1ccc(NC(=O)/C(=C\c2ccc(F)cc2)NC(=O)c2ccco2)cc1	none
CC1CC(C)CN(C(=O)c2cccc(S(=O)(=O)N(C)c3ccccc3)c2)C1 (stereo unspecified)	none (no result: OXTR ag, V1R ag counter, OXTR potentiate)
CC(C)C(=O)N1CCN(c2ccc(NC(=O)COc3ccccc3[N+](=O)[O-])cc2)CC1	TAAR1 antagonist 73 | nonsel antag count 55 | TAAR1 ant conf 76 | Ga16 ag counter 20 | TAAR1 ag count inactive
CCCCn1c(O)c(N=NC(=O)c2ccco2)c2ccccc21	TAAR1 antagonist 52 | nonsel antag count inactive | TAAR1 ant conf inactive | Ga16 ag counter inactive | TAAR1 ag count inactive
O=C(Nc1ccc(Cl)c(S(=O)(=O)N2CCOCC2)c1)c1ccccn1	none
CCOC(=O)c1ccc(NC(=O)C2CCCN(S(=O)(=O)c3ccc(F)cc3)C2)cc1 (stereo unspecified)	TAAR1 antagonist 67 | nonsel antag count 39 | TAAR1 ant conf 62 | Ga16 ag counter 13 | TAAR1 ag count inactive
O=C(O)CCC(=O)NNc1ccccc1[N+](=O)[O-]	none
CCCCC(=O)Nc1ccc(C(=O)Nc2ccc(S(=O)(=O)N3CCCC3)cc2)cc1	none (no result: TAAR1 agonist, TAAR1 antagonist) | nonsel antag count inactive | Ga16 ag counter inactive
CCCN(CC(=O)Nc1ccccc1C)C(=O)C1CCN(c2ncnc3sc(C)c(C)c23)CC1	TAAR1 antagonist 60 | nonsel antag count 31 | TAAR1 ant conf 51 | Ga16 ag counter inactive | TAAR1 ag count inactive
Cc1ccc(C)c(N2CCN(C(=O)CCc3nc(-c4ccccc4F)no3)CC2)c1	TAAR1 antagonist 63.9 (no result: OXTR ag, V1R ag counter, OXTR potentiate) | nonsel antag count inactive | TAAR1 ant conf inactive | Ga16 ag counter inactive | TAAR1 ag count inactive
CCOC(=O)c1ccc(NC(=O)C2CCN(S(=O)(=O)c3ccccc3)CC2)cc1	none
Cn1nc(C(=O)Nc2ccc(S(=O)(=O)N3CCCCC3)cc2)c2ccccc2c1=O	TAAR1 antagonist 96 | nonsel antag count inactive | TAAR1 ant conf inactive | Ga16 ag counter inactive | TAAR1 ag count inactive
CCOC(=O)c1c(C)[nH]c(C(=O)N2CCC(C(=O)OCC)CC2)c1C	none
CC(O)CNc1nc2sc3c(c2c(=O)n1CCc1ccccc1)CCCCC3 (stereo unspecified)	none
COc1ccc2nc(NC(=O)C3CCN(S(=O)(=O)c4cccc5nsnc45)CC3)sc2c1	TAAR1 antagonist 61 | nonsel antag count 34 | TAAR1 ant conf 56 | Ga16 ag counter inactive | TAAR1 ag count inactive
CCC(C)Sc1cccc(-c2nc3ccccn3c2NCc2ccccc2)c1 (stereo unspecified)	TAAR1 antagonist 84 | nonsel antag count 42 | TAAR1 ant conf 70 | Ga16 ag counter inactive | TAAR1 ag count inactive
CCOc1ccc(S(=O)(=O)N(CC)CC(=O)NC2CC2)cc1	none
CCN(CC)c1ccc(S(=O)(=O)N2CCOCC2)cc1NC(=O)COC(=O)/C=C/c1ccccc1	TAAR1 antagonist 69.7 (no result: OXTR ag, V1R ag counter, OXTR potentiate) | nonsel antag count 31.0 | TAAR1 ant conf inactive | Ga16 ag counter inactive | TAAR1 ag count inactive
CN(Cc1cnn(-c2ccccc2)c1)C(=O)c1cccc(S(=O)(=O)N(C)c2ccccc2)c1	TAAR1 antagonist 63 (no result: OXTR ag, V1R ag counter, OXTR potentiate) | nonsel antag count 35 | TAAR1 ant conf inactive | Ga16 ag counter inactive | TAAR1 ag count inactive
COC(=O)c1cccc(NC(=O)c2ccc3c(c2)C(=O)N(C(C)(C)C)C3=O)c1	TAAR1 antagonist 65 | nonsel antag count 38 | TAAR1 ant conf 63 | Ga16 ag counter inactive | TAAR1 ag count inactive
